“Also recorded” adds a separate entry of the source.
Assays:
[1] = Oxyfluorfen quantitation in serum and thyroid gland; format: in vivo, rat
In short: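 Serum came from 4-day gavage (0–500 mg/kg) and male 8-day gavage (PND27–34, 0–62.5 mg/kg); thyroids came from 8-day rats. Serum (60 µL) was spiked with d5-labelled internal standard, equilibrated 30 min at room temperature, then protein-precipitated with acetonitrile. LC/MS/MS used positive ESI in MRM mode with isotope dilution and serum-matched calibration (2.5–5000 ng/ml). LOQ 25 ng/mL serum, 2.5 ng/g thyroid; results below LOQ reported ND.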

[2] = cited from earlier work
thyroid cancer = conditions: human epidemiology, California; ref Omidakhsh et al., 2022; cited from earlier work
deiodinase = conditions: ToxCast in vitro; ref Olker et al., 2019; cited from earlier work
[3] = Body weight, percent growth and general toxicity in 4- and 8-day studies; format: in vivo, rat
[4] = test system: juvenile male and female Sprague-Dawley rats; test: Four-day oral exposure, serum thyroid hormones; format: in vivo, rat
In short: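 Weanling Sprague-Dawley rats arrived PND21 and were fed AIN-93 diet (iodide 225 ng/g). Groups were weight-ranked, n = 6 per sex per dose. Daily oral gavage PND 27–30 at 0, 125, 250 or 500 mg/kg in 1 % methyl cellulose suspension, adjusted to daily body weight. Decapitation ~2 hr after 4th dose. Trunk serum total T4/T3 by RIA kits (LOD 1.24, 0.50 ng/ml). One-way ANOVA, Dunnett's; mean ± SEM.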

FRTL-5 cells = conditions: any concentration tested up to 100 μM; ref Buckalew et al., 2020; cited from earlier work
mouse and rabbit = mouse and rabbit studies; ref U.S. EPA, 2021; cited from earlier work
[5] = test system: juvenile male Sprague-Dawley rats; test: Eight-day oral exposure, serum thyroid hormones, TSH and thyroid weight; format: in vivo, rat
[6] = biological target: T1, human sodium iodide symporter (NIS) (Homo sapiens, UniProt Q92911); test: hNIS-HEK293T-EPA radioactive iodide uptake; format: cell-based
T1 sequence (Q92911 1-643): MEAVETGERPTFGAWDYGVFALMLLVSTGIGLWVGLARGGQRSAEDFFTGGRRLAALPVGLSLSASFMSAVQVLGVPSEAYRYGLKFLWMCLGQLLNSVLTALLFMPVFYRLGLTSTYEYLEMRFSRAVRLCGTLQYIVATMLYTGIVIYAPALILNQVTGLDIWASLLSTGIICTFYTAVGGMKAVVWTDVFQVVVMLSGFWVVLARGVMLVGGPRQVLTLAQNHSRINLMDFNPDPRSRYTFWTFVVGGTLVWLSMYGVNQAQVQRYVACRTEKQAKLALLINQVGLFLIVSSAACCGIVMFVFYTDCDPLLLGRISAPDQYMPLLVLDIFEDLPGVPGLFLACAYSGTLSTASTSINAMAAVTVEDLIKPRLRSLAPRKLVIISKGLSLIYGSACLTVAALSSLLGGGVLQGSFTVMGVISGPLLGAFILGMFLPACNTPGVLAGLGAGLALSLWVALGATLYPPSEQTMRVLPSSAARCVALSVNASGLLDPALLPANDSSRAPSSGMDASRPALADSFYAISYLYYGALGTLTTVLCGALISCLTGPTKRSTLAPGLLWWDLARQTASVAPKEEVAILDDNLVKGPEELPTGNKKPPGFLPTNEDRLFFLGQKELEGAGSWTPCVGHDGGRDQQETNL

hNIS-HEK293T-EPA cells = conditions: any concentration tested up to 100 μM; ref Buckalew et al., 2020; cited from earlier work
thyroid peroxidase = conditions: ToxCast in vitro; ref Paul Friedman et al., 2016; cited from earlier work
liver = conditions: 98 % pure technical grade, up to 73 mg/kg; ref U.S. EPA, 2021; cited from earlier work
[7] = higher purity (>98 %) oxyfluorfen; ref RED 2002; 2019; cited from earlier work
[8] = 8 days oral, any treatment group (0.8125 to 62.5 mg/kg)

CCOc1cc(Oc2ccc(C(F)(F)F)cc2Cl)ccc1[N+](=O)[O-] [oxyfluorfen, 2-chloro-1-(3-ethoxy-4-nitrophenoxy)-4(trifluoromethyl)benzene]
Serum oxyfluorfen detection ([1]; all treated serum samples, 4- and 8-day studies): detected | Kp at 8 days ([1]; male, Sprague-Dawley, rat, thyroid gland / serum, oral, 62.5 mg/kg): 2 to 3 | Tissues with the highest levels of oxyfluorfen ([2]; following acute exposure, ref U.S. EPA, 2019): lung, thyroid, liver, ovaries, kidneys, adrenals and fat | Half-life ([2]; in the rat, ref 2002 RED): approximately 30 h | Association with the occurrence of thyroid cancer (thyroid cancer): increased odds ratio | Activity in deiodinase inhibition assay (deiodinase): no reported thyroid activity | Final body weight or percent growth ([3]; 4- or 8-day treatment, any dose, male or female): did not significantly affect | Visible signs of toxicity ([3]; daily observations, all treated animals): no visible signs of toxicity | Decrease in serum T3 ([4]; female, 4 days oral, 125 mg/kg): 18% | Decrease in serum T4 ([4]; female, 4 days oral, 125 mg/kg): ~55% | Serum T3 vs control ([4]; female, 4 days oral, 125 mg/kg): significantly suppressed | Serum T3 vs control ([4]; female, 4 days oral, 250 mg/kg): not significantly suppressed | Serum T3 vs control ([4]; female, 4 days oral, 500 mg/kg): significantly suppressed | Total serum thyroxine (T4) ([4]; male and female, 4 days, all doses (125, 250, 500 mg/kg/day)): suppressed | Decrease in serum T3 ([4]; male, 4 days oral, 125 mg/kg): 35% | Decrease in serum T4 ([4]; male, 4 days oral, 125 mg/kg): 68% | Suppression of serum T3 ([4]; male, 4 days oral, 125 to 500 mg/kg): approximately 30% | Suppression of serum T4 ([4]; male, 4 days oral, all doses (125, 250, 500 mg/kg)): 70% | Cytotoxicity (FRTL-5 cells): no observed cytotoxicity; also recorded: no confounding cytotoxicity | Current guideline NOELs and LOELs (mouse and rabbit): 33 mg/kg | LOEL for suppression of serum T4 ([5]; 8-day daily oral exposure): 3.25 mg/kg | NOEL for serum T4 ([5]; 8-day daily oral exposure): 1.625 mg/kg | LOEL for suppression of serum T3 ([5]; 8-day oral exposure): 62.5 mg/kg/day | LOEL for suppression of serum T4 ([5]; 8-day oral exposure): 3.25 mg/kg/day | Serum T3 vs control ([5]; 8 days oral, 62.5 mg/kg): significantly suppressed | Serum T3 vs control ([5]; 8 days oral, 15 and 31.25 mg/kg): non-significant decrease | Serum TSH [5, 8]: no significant differences; also recorded: No significant effects; also recorded: no significant changes | Thyroid weight [5, 8]: No changes; also recorded: no significant differences | IC50 [6]: 2000 nM | Cytotoxicity (hNIS-HEK293T-EPA cells): no observed cytotoxicity; also recorded: no confounding cytotoxicity | Activity in thyroid peroxidase inhibition assay (thyroid peroxidase): no reported thyroid activity | Liver tumor incidence (liver): has not shown liver tumor incidence | Acute oral, dermal, and inhalation toxicity [7]: low oral toxicity

Source: paper PMC10787258 (Current Research in Toxicology, 2023)
